The test system of assay [1] is SGEF. Description: Yeast two-hybrid screen with full-length human SGEF as bait. Format: binding. As to conditions: mouse kidney cDNA library.
Assay [2] concerns RhoG. Description: RhoG activity pulldown. Format: cell-based, canine. As to conditions: normalized to total RhoG, three independent experiments. In short, it runs like this: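 Active RhoG was pulled down with GST–ELMO from total lysates of control, SGEF-knockdown and rescue MDCK cells, then immunoblotted with anti-RhoG. Active levels were normalised to total RhoG; mean ± SEM of three independent experiments.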

Assay [3] has as its system MDCK cells. As to the kind of experiment: Apical cell area and axial ratio. Format: cell-based, canine. The note with it: major/minor axis aspect ratio. In short, it runs like this: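 Apical cell area and axial ratio were measured in control, SGEF-knockdown and WT-rescue MDCK monolayers from two fields in each of two independent experiments (n = 100 cells for area, n = 150 for axial ratio). Plots show min-to-max spread.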

Assay [4] concerns Scribble/SGEF/Dlg1 ternary complex. Description: Coprecipitation of Scribble with GFP-Dlg1. Format: binding. As to conditions: HA-Scribble and GFP-Dlg1 coexpressed, IP anti-GFP, HEK293.
Assay [5] concerns MDCK cells. As to the kind of experiment: Protein levels and junctional localization by WB and IF. Format: cell-based, canine. In short, it runs like this: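 Total lysates of confluent control, SGEF-knockdown and WT-rescue MDCK cells were immunoblotted, with tubulin as loading control. For immunofluorescence, cells were fixed in 3.7% paraformaldehyde, permeabilised with 0.1% Triton X-100 and imaged by confocal. Afadin enrichment was scored as the tricellular/bicellular junction intensity ratio (≥200 junctions, at least three fields, two experiments; Mann–Whitney U test).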

For assay [6], the system named is MDCK cells. As to the kind of experiment: Height of MDCK monolayer, confocal XZ. Format: cell-based, canine. As to conditions: average, n = 50 cells, three independent experiments; Fig. 5 I. In short, it runs like this: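 Confocal XZ sections of confluent control, SGEF-knockdown and rescue MDCK monolayers were acquired on a Leica SP8. Cells were stained for E-cadherin, β-catenin and nuclei, or for F-actin and Hoechst, and monolayer height was measured.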

Assay [7] concerns MDCK cells. Description: 3D cyst lumen formation in matrigel. It counts as cell-based, canine.
Assay [8] relates to MDCK cells. As to the kind of experiment: Actomyosin organization by IF. Format: cell-based, canine. The note with it: IF, HyVolution.
Assay [9] has as its system MDCK cells. As to the kind of experiment: Zigzag index of tight junctions. Format: cell-based, canine. As to conditions: average; 1 = straight line; CTRL 1.24.
Assay [10] has as its system Xenopus embryos. Description: Junctional localization in gastrula-stage embryos. It counts as in vivo, Xenopus laevis. The note with it: live confocal, mNeon-tagged. In short, it runs like this: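 Embryos were microinjected in the animal hemisphere with mRNAs, either at the two-cell stage (each cell twice) or at the four-cell stage (once). They were raised to gastrula stage (10.5–12) and live-imaged by confocal. mNeon-tagged protein was coexpressed with BFP-ZO-1 (tight junction marker) and PLEKHA7-mCherry (adherens junction marker), and the junctional-to-cytosolic intensity ratio was quantified.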

For assay [11], the system named is Dlg1. Description: Coimmunoprecipitation of SGEF constructs with GFP-Dlg1, HEK293FT lysates. It counts as binding, Mouse. The note with it: GFP-trap nanobodies, WB. Put shortly: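 HEK293FT cells were co-transfected by calcium phosphate; medium was changed at 24 h and cells harvested at 48 h. Lysis was in Tris-HCl pH 7.4, MgCl2, 150 mM NaCl, 1% Triton X-100 and protease inhibitors. Equal protein was incubated with GFP-Trap beads for 1 h at 4°C, washed four times, then immunoblotted with anti-GFP and anti-myc (or anti-His).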

The test system of assay [12] is Scribble. Description: Coimmunoprecipitation of SGEF constructs with GFP-Scribble, HEK293FT lysates. It counts as binding, Human. As to conditions: GFP-trap nanobodies, WB.

With “Scribble: Scribble polarity protein, 1–1,630”, the “potential binding partner for SGEF” value in [1] is recorded as “potential binding partner for SGEF”.

B1: SGEF WT: full-length SGEF 1–871, RhoG-specific GEF, myc- or mNeon-tagged (protein)
chain: MDGESEVDFSSNSITPLWRRRSIPQPHQVLGRSKPRPQSYQSPNGLLITDFPVEDGGTLLAAQIPAQVPTASDSRTVHRSPLLLGAQRRAVANGGTASPEYRAASPRLRRPKSPKLPKAVPGGSPKSPANGAVTLPAPPPPPVLRPPRTPNAPAPCTPEEDLTGLTASPVPSPTANGLAANNDSPGSGSQSGRKAKDPERGLFPGPQKSSSEQKLPLQRLPSQENELLENPSVVLSTNSPAALKVGKQQIIPKSLASEIKISKSNNQNVEPHKRLLKVRSMVEGLGGPLGHAGEESEVDNDVDSPGSLRRGLRSTSYRRAVVSGFDFDSPTSSKKKNRMSQPVLKVVMEDKEKFSSLGRIKKKMLKGQGTFDGEENAVLYQNYKEKALDIDSDEESEPKEQKSDEKIVIHHKPLRSTWSQLSAVKRKGLSQTVSQEERKRQEAIFEVISSEHSYLLSLEILIRMFKNSKELSDTMTKTERHHLFSNITDVCEASKKFFIELEARHQNNIFIDDISDIVEKHTASTFDPYVKYCTNEVYQQRTLQKLLATNPSFKEVLSRIESHEDCRNLPMISFLILPMQRVTRLPLLMDTICQKTPKDSPKYEVCKRALKEVSKLVRLCNEGARKMERTEMMYTINSQLEFKIKPFPLVSSSRWLVKRGELTAYVEDTVLFSRRTSKQQVYFFLFNDVLIITKKKSEESYNVNDYSLRDQLLVESCDNEELNSSPGKNSSTMLYSRQSSASHLFTLTVLSNHANEKVEMLLGAETQSERARWITALGHSSGKPPADRTSLTQVEIVRSFTAKQPDELSLQVADVVLIYQRVSDGWYEGERLRDGERGWFPMECAKEITCQATIDKNVERMGRLLGLETNV
modifications: left off: myc, end not stated, kept
B1: the “active RhoG level” value in [2] is “returned to normal”. The axial ratio entry in [3] is reported as “could be rescued”. The “formation of Scribble/SGEF/Dlg1 ternary complex” value in assay [4] is recorded as “Scribble coprecipitated efficiently with Dlg1”. Besides, the “β-catenin and p120-catenin localization at cell–cell junctions” value in assay [5] (IF) is given as “restored to normal”. For the same molecule, the “localization of Scribble and Dlg1” value in assay [5] (IF, rescue of SGEF KD) was “restored the normal localization of both Scribble and Dlg1”. The cadherin-6 levels entry in assay [5] (WB) is reported as “restored to normal levels”. In assay [5] (WB and IF), the “E-cadherin level and localization” value was “restored both the proper expression level and localization of E-cadherin”; the “afadin expression levels and localization at AJs” value is “rescued to normal levels”. Also, the cell height in assay [6] is listed as 5.61 ± 0.16 µm. Also, the “cysts with a single lumen” value in [7] (Fig. 10 D, red and dark green bars, CTRL 65%) is 36%. Also, in assay [7] (Fig. 10 D, red and orange bars, CTRL 100%), the “cysts with an open lumen” value turned out to be 77%. The “E-cadherin expression in cysts” value in assay [7] (IF, 3D cysts) is reported as “restored to normal levels”. For the same molecule, in assay [7] (matrigel, 4 d), the “cysts with multiple open lumens” value is on record as 40%. The “actomyosin organization at apical junction” value in assay [8] is “restored the normal apical and basal actomyosin pattern”. Moreover, the zigzag index in [9] is reported as 1.16. In addition, in [10], the “localization at apical junctional complex” value is “localized efficiently to the AJC”. Further, the “interaction with Dlg1” value in assay [11] is on record as “able to bind efficiently to Dlg1”. Besides, in assay [12], the “interaction with Scribble” value was “confirmed the interaction”.
